Data: ChEMBL document CHEMBL1240345 (Nat Chem Biol, 2009)
The source made the active and inactive calls. The calls are words filed in the database; no cut-off is given here.

Tests used:
[1] = molecular target: T1, Dual specificity protein phosphatase 6 (Homo sapiens) (UniProt Q16828); assay: Inhibition of Myc-tagged human Dusp6 expressed in TPA-induced human HeLa cells assessed as decrease in dephosphorylation of pERK measured at 100 uM by immunostaining; type: cell-based
T1 sequence (whole entry): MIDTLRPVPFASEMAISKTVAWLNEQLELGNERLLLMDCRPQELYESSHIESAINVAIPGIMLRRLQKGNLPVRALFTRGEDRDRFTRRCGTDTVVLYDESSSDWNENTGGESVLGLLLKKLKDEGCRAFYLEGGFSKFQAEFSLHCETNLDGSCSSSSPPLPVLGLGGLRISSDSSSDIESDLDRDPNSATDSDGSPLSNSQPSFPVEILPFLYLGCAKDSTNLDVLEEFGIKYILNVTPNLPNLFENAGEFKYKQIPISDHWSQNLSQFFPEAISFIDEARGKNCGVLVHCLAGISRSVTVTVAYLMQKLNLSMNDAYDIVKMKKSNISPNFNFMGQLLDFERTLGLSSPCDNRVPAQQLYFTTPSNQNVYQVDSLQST

[2] = molecular target: T2, Dual specificity protein phosphatase 1 (Homo sapiens) (UniProt P28562); assay: Inhibition of Myc-tagged human Dusp1 expressed in TPA-induced human HeLa cells assessed as decrease in dephosphorylation of pERK measured at 100 uM by immunostaining; type: cell-based
T2 sequence (whole entry): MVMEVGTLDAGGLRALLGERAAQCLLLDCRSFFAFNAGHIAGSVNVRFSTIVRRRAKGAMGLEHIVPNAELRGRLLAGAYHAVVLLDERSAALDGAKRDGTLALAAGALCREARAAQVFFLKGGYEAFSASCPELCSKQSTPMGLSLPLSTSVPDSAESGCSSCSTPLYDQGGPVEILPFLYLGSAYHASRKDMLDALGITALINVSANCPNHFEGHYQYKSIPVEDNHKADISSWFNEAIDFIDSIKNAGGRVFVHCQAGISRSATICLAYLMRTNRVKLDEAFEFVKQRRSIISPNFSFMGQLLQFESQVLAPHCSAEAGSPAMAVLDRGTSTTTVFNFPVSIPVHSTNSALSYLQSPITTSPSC

Danio rerio [3] = species on record: Danio rerio; assay: Inhibition of dusp22a gene expression in Tg(dusp:EGFP)pt6 zebrafish embryos; type: functional; settings: Embryo
[4] = molecular target: T3, Dual specificity protein phosphatase 5 (Homo sapiens) (UniProt Q16690); assay: Inhibition of Dusp5
T3 sequence (whole entry): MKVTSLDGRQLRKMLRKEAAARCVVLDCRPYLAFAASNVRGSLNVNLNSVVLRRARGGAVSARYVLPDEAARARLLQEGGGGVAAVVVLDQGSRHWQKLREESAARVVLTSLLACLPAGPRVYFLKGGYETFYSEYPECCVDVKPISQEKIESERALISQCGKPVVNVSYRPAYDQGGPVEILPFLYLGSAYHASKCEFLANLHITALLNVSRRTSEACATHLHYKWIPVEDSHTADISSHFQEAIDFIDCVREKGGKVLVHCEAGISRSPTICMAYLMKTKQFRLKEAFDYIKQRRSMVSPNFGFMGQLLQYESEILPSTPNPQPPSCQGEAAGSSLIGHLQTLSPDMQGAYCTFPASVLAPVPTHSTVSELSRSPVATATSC

[5] = molecular target: T4, Dual specificity protein phosphatase 1 (Homo sapiens, UniProt P28562); assay: Inhibition of Myc-tagged human Dusp1 expressed in TPA-induced human HeLa cells assessed as decrease in dephosphorylation of pERK measured by immunostaining; type: cell-based
T4 sequence (P28562 whole entry): T2 sequence (whole entry)
Procedure, shortened: (§1)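 HeLa cells (2,000 per collagen-coated well; DMEM, 10% FBS, 37°C, 5% CO2) were transfected with human c-Myc-Dusp1 or c-Myc-Dusp6. After 20 h, quadruplicate wells received ten two-fold concentrations of compound for 15 min, then TPA (500 ng/ml) for 15 min. Cells were fixed and immunostained for pERK and c-Myc, and 1000 Myc-gated cells were imaged. pERK restoration was expressed as Kolmogorov-Smirnov values normalized to vehicle-treated transfected wells. Six independent experiments were run.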

[6] = molecular target: T1, Dual specificity protein phosphatase 6 (Homo sapiens); assay: Inhibition of Dusp6 basal phosphatase activity using 3-o-methylfluoro-rescein phosphate substrate at 10:1 enzyme to ERK protein ration; settings: concentration not given here
[7] = Increase in transcription factor gata4 gene in Tg(dusp:EGFP)pt6 zebrafish embryo anterior lateral plate mesoderm; type: functional, Danio rerio
Danio rerio [8] = species on record: Danio rerio; assay: Increase in cardiac cmlc2 expression in 18-somite stage Tg(dusp:EGFP)pt6 zebrafish embryo
[9] = molecular target: T5, Dual specificity protein phosphatase 6 (Homo sapiens, UniProt Q16828); assay: Inhibition of Myc-tagged human Dusp6 expressed in TPA-induced human HeLa cells assessed as decrease in dephosphorylation of pERK measured by immunostaining; type: cell-based; procedure, shortened: as §1
T5 sequence (Q16828 whole entry): T1 sequence (whole entry)

[10] = molecular target: T1, Dual specificity protein phosphatase 6 (Homo sapiens); assay: Inhibition of Dusp6 in 1-somite stage Tg(dusp:EGFP)pt6 zebrafish assessed as increase in dusp6 FGF target gene expression in rhombomere 4 at 10 uM by RT-PCR
[11] = Increase in transcription factor nkx2.5 gene in Tg(dusp:EGFP)pt6 zebrafish embryo anterior lateral plate mesoderm; type: functional, Danio rerio
[12] = molecular target: T1, Dual specificity protein phosphatase 6 (Homo sapiens); assay: Inhibition of Dusp6 in 1-cell stage Tg(dusp:EGFP)pt6 zebrafish embryos injected with XFD mRNA assessed as sef gene expression restoring at 5 uM
Procedure, shortened: (§2)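 Embryos were injected at the 1-2 cell stage with 500 pg of spry4 or XFD mRNA. They were exposed to 5 μM compound at the 1000-cell stage and fixed at shield stage. sef expression was then assessed by in situ hybridization.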

Danio rerio [13] = species on record: Danio rerio; assay: Increase in cardiac myl7 expression in 18-somite stage Tg(dusp:EGFP)pt6 zebrafish embryo
[14] = molecular target: T1, Dual specificity protein phosphatase 6 (Homo sapiens); assay: Inhibition of Dusp6 in 10-somite stage Tg(dusp:EGFP)pt6 zebrafish assessed as increase in dusp6 FGF target gene expression in rhombomere 4 at 10 uM by RT-PCR
[15] = molecular target: T1, Dual specificity protein phosphatase 6 (Homo sapiens); assay: Inhibition of Dusp6 in 1-cell stage Tg(dusp:EGFP)pt6 zebrafish embryos injected with spry4 mRNA assessed as sef gene expression restoring at 5 uM; procedure, shortened: as §2
[16] = molecular target: T1, Dual specificity protein phosphatase 6 (Homo sapiens); assay: Inhibition of Dusp6 in Tg(dusp:EGFP)pt6 zebrafish embryo assessed as reduction in etv2 gene expression
[17] = molecular target: T1, Dual specificity protein phosphatase 6 (Homo sapiens); assay: Inhibition of Dusp6 in 10-somite stage Tg(dusp:EGFP)pt6 zebrafish assessed as increase in dusp6 FGF target gene expression in tailbud at 10 uM by RT-PCR
[18] = molecular target: T1, Dual specificity protein phosphatase 6 (Homo sapiens); assay: Inhibition of Dusp6 in Tg(dusp:EGFP)pt6 zebrafish assessed as increase in spry4 gene expression at 10 uM by RT-PCR
[19] = molecular target: T1, Dual specificity protein phosphatase 6 (Homo sapiens); assay: Inhibition of Dusp6 in Tg(dusp:EGFP)pt6 zebrafish assessed as increase in FGF-signaling mediated d2EGFP fluorescence at 10 uM after 2 hrs
Procedure, shortened: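 Tg(dusp6:EGFP)pt6 embryos from natural crosses were raised at 28.5°C to 24 hpf, then placed five per well in E3. Compound was added at 10 μM in 0.5% DMSO, with 0.5% DMSO as vehicle control. d2EGFP intensity was scored visually against vehicle-treated embryos. Assays were run three times, and at least four of five embryos had to share the phenotype.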

Danio rerio [20] = species on record: Danio rerio; assay: Increase in cardiac hand2 expression in 10-somite stage Tg(dusp:EGFP)pt6 zebrafish embryo; type: functional
[21] = molecular target: T1, Dual specificity protein phosphatase 6 (Homo sapiens); assay: Inhibition of Dusp6 in 1-somite stage Tg(dusp:EGFP)pt6 zebrafish assessed as increase in dusp6 FGF target gene expression in tailbud at 10 uM by RT-PCR
Danio rerio [22] = species on record: Danio rerio; assay: Inhibition of dusp4 gene expression in Tg(dusp:EGFP)pt6 zebrafish embryos; type: functional; settings: Embryo
[23] = molecular target: T1, Dual specificity protein phosphatase 6 (Homo sapiens); assay: Inhibition of Dusp6 basal phosphatase activity using 3-o-methylfluoro-rescein phosphate substrate
Procedure, shortened: (§3)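 Recombinant Dusp6 activity was followed as dephosphorylation of the small-molecule substrate 3-O-methylfluorescein phosphate, with or without ERK2 present to stimulate catalysis.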

[24] = molecular target: T6, Tyrosine-protein phosphatase non-receptor type 1 (Homo sapiens, UniProt P18031); assay: Inhibition of PTP1B
T6 sequence (P18031 whole entry): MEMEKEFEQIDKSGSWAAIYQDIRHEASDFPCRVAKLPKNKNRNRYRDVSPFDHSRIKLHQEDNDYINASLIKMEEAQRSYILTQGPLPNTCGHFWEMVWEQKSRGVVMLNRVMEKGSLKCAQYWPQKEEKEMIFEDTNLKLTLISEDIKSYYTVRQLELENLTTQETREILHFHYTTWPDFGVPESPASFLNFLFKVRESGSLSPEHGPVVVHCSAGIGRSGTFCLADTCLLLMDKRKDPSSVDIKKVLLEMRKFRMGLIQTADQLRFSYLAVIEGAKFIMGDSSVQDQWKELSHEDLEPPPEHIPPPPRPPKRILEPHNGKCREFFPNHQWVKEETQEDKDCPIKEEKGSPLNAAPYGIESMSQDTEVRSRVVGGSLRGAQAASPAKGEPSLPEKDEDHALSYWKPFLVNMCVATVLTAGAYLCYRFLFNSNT

Danio rerio [25] = species on record: Danio rerio; assay: Inhibition of dusp5 gene expression in Tg(dusp:EGFP)pt6 zebrafish embryos; type: functional; settings: Embryo
[26] = molecular target: T1, Dual specificity protein phosphatase 6 (Homo sapiens); assay: Inhibition of […] in Tg(dusp:EGFP);ace mutant zebrafish assessed as increase in FGF-signaling mediated d2EGFP fluorescence in mid-hindbrain boundary at 10 uM after 2 hrs
[27] = molecular target: T7, M-phase inducer phosphatase 2 (Homo sapiens, UniProt P30305); assay: Inhibition of Cdc25B
T7 sequence (P30305 whole entry): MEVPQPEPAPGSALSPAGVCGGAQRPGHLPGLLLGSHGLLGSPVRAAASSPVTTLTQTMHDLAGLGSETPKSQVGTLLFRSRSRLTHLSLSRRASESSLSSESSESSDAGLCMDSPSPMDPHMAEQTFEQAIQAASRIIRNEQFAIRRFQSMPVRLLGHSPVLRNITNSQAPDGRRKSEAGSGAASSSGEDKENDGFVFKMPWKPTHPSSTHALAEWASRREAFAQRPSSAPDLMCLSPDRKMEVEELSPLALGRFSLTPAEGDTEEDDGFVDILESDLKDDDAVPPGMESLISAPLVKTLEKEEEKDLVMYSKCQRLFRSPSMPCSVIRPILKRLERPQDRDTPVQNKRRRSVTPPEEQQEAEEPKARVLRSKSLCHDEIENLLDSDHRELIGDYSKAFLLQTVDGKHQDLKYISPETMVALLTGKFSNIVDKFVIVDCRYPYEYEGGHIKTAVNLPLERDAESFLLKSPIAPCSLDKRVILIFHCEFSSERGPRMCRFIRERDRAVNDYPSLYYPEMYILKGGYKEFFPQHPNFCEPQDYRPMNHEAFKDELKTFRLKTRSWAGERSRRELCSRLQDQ

Danio rerio [28] = species on record: Danio rerio; assay: Inhibition of dusp1 gene expression in Tg(dusp:EGFP)pt6 zebrafish embryos; type: functional; settings: Embryo
Danio rerio [29] = species on record: Danio rerio; assay: Inhibition of dusp7 gene expression in Tg(dusp:EGFP)pt6 zebrafish embryos; type: functional; settings: Embryo
Danio rerio [30] = species on record: Danio rerio; assay: Induction of cardiac tissue expansion in larval stage Tg(dusp:EGFP)pt6 zebrafish embryo after 8 hrs; type: functional, tissue-based
[31] = molecular target: T1, Dual specificity protein phosphatase 6 (Homo sapiens); assay: Inhibition of Dusp6 in Tg(dusp:EGFP)pt6 zebrafish embryo assessed as reduction in scl gene expression; settings: concentration not given here
[32] = molecular target: Dual specificity protein phosphatase 3 (Homo sapiens, UniProt P51452); assay: Inhibition of Dusp3/VHR
[33] = molecular target: T1, Dual specificity protein phosphatase 6 (Homo sapiens); assay: Inhibition of Dusp6 in 1-somite stage Tg(dusp:EGFP)pt6 zebrafish assessed as increase in dusp6 FGF target gene expression in mid-hindbrain boundary at 10 uM by RT-PCR
[34] = molecular target: T1, Dual specificity protein phosphatase 6 (Homo sapiens); assay: Inhibition of Dusp6 in 10-somite stage Tg(dusp:EGFP)pt6 zebrafish assessed as increase in dusp6 FGF target gene expression in mid-hindbrain boundary at 10 uM by RT-PCR
[35] = molecular target: T1, Dual specificity protein phosphatase 6 (Homo sapiens); assay: Inhibition of Dusp6 in Tg(dusp:EGFP)pt6 zebrafish assessed as increase in engrailed 2b in prospective mid-hindbrain boundary at 10 uM by RT-PCR
[36] = molecular target: T1, Dual specificity protein phosphatase 6 (Homo sapiens); assay: Inhibition of Dusp6 basal phosphatase activity using 3-o-methylfluoro-rescein phosphate substrate in presence of ERK protein; settings: concentration not given here; procedure, shortened: as §3
[37] = molecular target: T1, Dual specificity protein phosphatase 6 (Homo sapiens); assay: Inhibition of Dusp6 in Tg(dusp:EGFP)pt6 zebrafish assessed as increase in il17rd gene expression at 10 uM by RT-PCR

Dual specificity protein phosphatase 3, sequence (P51452 whole entry): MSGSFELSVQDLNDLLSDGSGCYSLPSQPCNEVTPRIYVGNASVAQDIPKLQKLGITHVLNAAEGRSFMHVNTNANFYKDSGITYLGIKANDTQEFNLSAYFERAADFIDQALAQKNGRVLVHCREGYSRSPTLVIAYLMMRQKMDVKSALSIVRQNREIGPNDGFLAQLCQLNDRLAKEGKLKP

## O=C1CC(NC2CCCCC2)c2ccccc21 (stereo not drawn)
[1]
  inhibition: inactive
[2]
  inhibition: inactive

## O=C1/C(=C/c2ccccc2)C(NC2CCCCC2)c2ccccc21 (stereo not drawn)
Danio rerio [3]
  inhibition: Active
[4]
  inhibition: inactive
[5]
  IC50: 11.5 µM
[6]
  inhibition: 30%
[7]
  Activity: 81%
Danio rerio [8]
  Activity: 81%
[1]
  inhibition: Active
[9]
  IC50: 12.3 µM
[10]
  inhibition: Active
[11]
  Activity: 91%
[12]
  inhibition: inactive
Danio rerio [13]
  Activity: 81%
[14]
  inhibition: Active
[15]
  inhibition: inactive
[16]
  inhibition: Active
[17]
  inhibition: Active
[18]
  inhibition: Active
[19]
  inhibition: Dose-dependent effect
Danio rerio [20]
  Activity: 32%
[21]
  inhibition: Active
Danio rerio [22]
  inhibition: Active
[23]
  inhibition: inactive
[24]
  IC50: Not Active
Danio rerio [25]
  inhibition: Active
[26]
  inhibition: inactive
[27]
  IC50: Not Active
Danio rerio [28]
  inhibition: Active
Danio rerio [29]
  inhibition: Active
Danio rerio [30]
  Activity: Active
[31]
  inhibition: 93%
[32]
  IC50: Not Active
[33]
  inhibition: Active
[34]
  inhibition: Active
[35]
  inhibition: Active
[36]
  inhibition: 57%
[37]
  inhibition: Active
